Measurements from different studies.
Lines come from different studies, so protocols differ.
SRC: Proto-oncogene tyrosine-protein kinase Src (SRC, Homo sapiens, UniProt P12931)

SMILES | target | test | setting | measurement | value
O=C1Nc2ccc(Cl)cc2C1=Cc1cc(Cl)c(O)c(Cl)c1 | SRC | cell-free assay | 0.5 µM | remaining signal | 96.2%
COc1cc2ncnc(Nc3ccc(Oc4ccccc4)cc3C)c2cc1OC | SRC | enzyme activity, inhibitor | 1 µM | inhibition | 90%
CSc1nc(C)c(-c2ccnc(Nc3ccc(N4CCOCC4)cc3)c2)[nH]1 | SRC | enzyme activity, inhibitor | 10 µM | inhibition | 12.5%
COc1cc2nccc(Oc3ccc(NC(=O)c4c5n(n(-c6ccc(F)cc6)c4=O)CCCC5)cc3)c2cc1OC | SRC | enzyme activity, inhibitor | 0.1 µM | inhibition | 49%
c1nc2c(Nc3ccc4c(c3)OCCO4)nc(Nc3ccc4c(c3)OCCO4)nc2[nH]1 | SRC | binding, competition with immobilised ligand | 10 µM | binding vs control | 1.8%
Cn1nc(C(F)(F)F)cc1-c1cnc(N2CCc3cc(S(=O)(=O)Nc4c(F)cc(Cl)cc4F)cc(N4CCCC4=O)c32)nc1 | SRC | cell-free assay, competition with immobilised ligand | 1 µM | remaining binding | 100%
O=C1NC(=O)c2cc(Nc3ccc(F)cc3)c(Nc3ccc(F)cc3)cc21 | SRC | cell-free assay | 0.5 µM | remaining signal | 101%
CO[C@H]1CC[C@H](CNc2ccc(S(=O)(=O)NC(=O)c3ccc(N4CCN(CC5=C(c6ccc(Cl)cc6)CC(C)(C)CC5)CC4)cc3Oc3cnc4[nH]ccc4c3)cc2[N+](=O)[O-])CC1 | SRC | cell-free assay, competition with immobilised ligand | 1 µM | remaining binding | 78%
Cc1cc(Nc2nc(-c3ccccc3)nc3ccccc23)n[nH]1 | SRC | cell-free assay | 0.5 µM | remaining signal | 24.4%
C[C@@H]1CN(c2cc(-c3nn(C)c4ccc(OC5(C)CC5)cc34)ncn2)C[C@H](C)O1 | SRC | cell-free assay, competition with immobilised ligand | 1 µM | remaining binding | 100%
CC/C(=N\NC(=O)NCc1cccc(O)c1)c1ccc(O)c(C)c1O | SRC | enzyme activity, inhibitor | 0.1 µM | inhibition | 1.9%
FC(F)(F)Oc1cccc(-c2cnc3ccc(-c4ccncc4)nn23)c1 | SRC | enzyme activity, inhibitor, radiometric | 1 µM | activity vs control | 47%
CNC(=O)c1ccc(Nc2ncc(C(F)(F)F)c(NCc3nccnc3N(C)S(C)(=O)=O)n2)cc1 | SRC | cell-free assay, competition with immobilised ligand | 0.1 µM | remaining binding | 79%
CS(=O)(=O)Nc1cccc(-c2csc(NC(=O)CSc3nc4nccnc4c(=O)n3CCc3ccccc3)n2)c1 | SRC | enzyme activity, inhibitor | 10 µM | inhibition | 10%
Cc1ccc(Nc2nccc(N(C)c3ccc4c(C)n(C)nc4c3)n2)cc1S(N)(=O)=O | SRC | enzyme activity, inhibitor | 0.3 µM | inhibition | 42%
Cc1ccc(C(=O)NCc2ccsc2)cc1C#Cc1cn(C(C)C)c2ncnc(N)c12 | Proto-oncogene tyrosine-protein kinase Src (SRC, Homo sapiens, UniProt P12931, T341M) | enzyme activity, inhibitor | 1 µM | activity vs control | 79%
O=C1CCc2cc(Nc3cc(OC4CCOCC4)c([N+](=O)[O-])cc3Cl)ccc2N1 | SRC | cell-free assay, competition with immobilised ligand | 1 µM | remaining binding | 100%
O=C1c2ccccc2-c2n[nH]c3cccc1c23 | SRC | enzyme activity, inhibitor | 0.5 µM | activity vs control | 97.6%
Cc1ccc(NC(=O)c2ccc(C)c(C(F)(F)F)c2)cc1C#Cc1nn(C2CCC(O)CC2)c2ncnc(N)c12 (stereo not drawn) | SRC | cell-free assay | 10 µM | remaining signal | 0%
COc1cccc2c(NCc3ccccc3)nc(-n3c(N)nc4ccccc43)nc12 | SRC | target engagement in cells, inhibitor, chemoproteomics | 20 mM | inhibition | -15.5%
COc1cc2ncnc(Nc3cccc(Cl)c3)c2cc1OC | SRC | cell-free assay | 0.5 µM | remaining signal | 71.9%
CO[C@@H](C)c1c(Nc2ccc([C@@H](N(C)C(=O)C3CCS(=O)(=O)CC3)C(F)(F)F)cc2)cnc2cc(Cl)nn12 | SRC | cell-free assay, competition with immobilised ligand | 1 µM | remaining binding | 98%
COc1cc2ncnc(N3CCN(C(=O)Nc4ccc(Oc5ccccc5)cc4)CC3)c2cc1OC | SRC | cell-free assay | 0.5 µM | remaining signal | 102%
O=C(NCc1ncc(C(F)(F)F)cc1Cl)c1ccc2c(c1)C1(CCS(=O)(=O)CC1)[C@H](C1CC1)N2S(=O)(=O)c1ccc(F)cc1 | SRC | cell-free assay, competition with immobilised ligand | 1 µM | remaining binding | 98%
Cc1ccc(C(=O)Nc2ccc(CN3CCN(C)CC3)c(C(F)(F)F)c2)cc1C#Cc1cnc2cccnn12 | SRC | thermal stability, DSF |  | ΔTm | 5.1 °C
CCC(=O)N[C@@H]1CC[C@H](C(=O)N(C)c2ccc(-c3nc4ccccc4o3)cc2)C1 | SRC | cell-free assay, competition with immobilised ligand | 1 µM | remaining binding | 100%
CN(C)C1CCN(CC#Cc2nn(C3CCCC3)c3nc(NCc4ccccc4)ncc23)C1 (stereo not drawn) | SRC | enzyme activity, inhibitor, FRET | 10 µM | inhibition | 41%
